{
  "source": "ChEMBL document CHEMBL4330069",
  "about": "“Boosting the efficacy of anti-MRSA β-lactam antibiotics via an easily accessible, non-cytotoxic and orally bioavailable FtsZ inhibitor” (Eur J Med Chem, 2019)",
  "key": {"[1]": {"system": "Staphylococcus aureus", "experiment": "Antibacterial activity against multidrug-resistant Staphylococcus aureus isolate 3332 by broth microdilution assay", "format": "functional", "summary_of_the_method": "(§1)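 Broth microdilution MIC per CLSI guidelines against clinical MRSA isolates, for β-lactams and test compound alone and in combination. Compounds were dissolved in DMSO. Growth was read by eye, in duplicate. FIC index = FIC(compound) + FIC(drug); synergy defined as FIC index ≤0.5.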"}, "[2]": {"system": "Staphylococcus aureus", "experiment": "Antibacterial activity against multidrug-resistant Staphylococcus aureus isolate 2516 by broth microdilution assay", "format": "functional", "summary_of_the_method": "as §1"}, "[3]": {"system": "Staphylococcus aureus", "experiment": "Antibacterial activity against multidrug-resistant Staphylococcus aureus isolate 2919 by broth microdilution assay", "format": "functional", "summary_of_the_method": "as §1"}, "[4]": {"system": "Staphylococcus aureus", "experiment": "Antibacterial activity against multidrug-resistant Staphylococcus aureus isolate 3589 by broth microdilution assay", "format": "functional", "summary_of_the_method": "as §1"}, "[5]": {"system": "Staphylococcus aureus", "experiment": "Antibacterial activity against multidrug-resistant Staphylococcus aureus isolate 256 by broth microdilution assay", "format": "functional", "summary_of_the_method": "as §1"}, "[6]": {"system": "Staphylococcus aureus", "experiment": "Antibacterial activity against multidrug-resistant Staphylococcus aureus isolate 757 by broth microdilution assay", "format": "functional", "summary_of_the_method": "as §1"}, "[7]": {"system": "Staphylococcus aureus", "experiment": "Antibacterial activity against multidrug-resistant Staphylococcus aureus isolate 1136 by broth microdilution assay", "format": "functional", "summary_of_the_method": "as §1"}, "[8]": {"system": "Staphylococcus aureus", "experiment": "Antibacterial activity against multidrug-resistant Staphylococcus aureus isolate 3267 by broth microdilution assay", "format": "functional", "summary_of_the_method": "as §1"}, "[9]": {"system": "Staphylococcus aureus", "experiment": "Antibacterial activity against multidrug-resistant Staphylococcus aureus isolate 200 by broth microdilution assay", "format": "functional", "summary_of_the_method": "as §1"}, "[10]": {"system": "Staphylococcus aureus", "experiment": "Antibacterial activity against multidrug-resistant Staphylococcus aureus isolate 1749 by broth microdilution assay", "format": "functional", "summary_of_the_method": "as §1"}, "[11]": {"system": "Staphylococcus aureus", "experiment": "Antibacterial activity against multidrug-resistant Staphylococcus aureus isolate 417 by broth microdilution assay", "format": "functional", "summary_of_the_method": "as §1"}, "[12]": {"system": "Staphylococcus aureus", "experiment": "Antibacterial activity against multidrug-resistant Staphylococcus aureus isolate 1402 by broth microdilution assay", "format": "functional", "summary_of_the_method": "as §1"}, "[13]": {"system": "Staphylococcus aureus", "experiment": "Antibacterial activity against multidrug-resistant Staphylococcus aureus isolate 231 by broth microdilution assay", "format": "functional", "summary_of_the_method": "as §1"}, "[14]": {"system": "Staphylococcus aureus", "experiment": "Antibacterial activity against multidrug-resistant Staphylococcus aureus isolate 774 by broth microdilution assay", "format": "functional", "summary_of_the_method": "as §1"}, "[15]": {"system": "Staphylococcus aureus", "experiment": "Antibacterial activity against multidrug-resistant Staphylococcus aureus isolate 2224 by broth microdilution assay", "format": "functional", "summary_of_the_method": "as §1"}, "[16]": {"system": "Staphylococcus aureus", "experiment": "Antibacterial activity against multidrug-resistant Staphylococcus aureus isolate 3411 by broth microdilution assay", "format": "functional", "summary_of_the_method": "as §1"}, "[17]": {"system": "Staphylococcus aureus", "experiment": "Antibacterial activity against multidrug-resistant Staphylococcus aureus isolate 1717 by broth microdilution assay", "format": "functional", "summary_of_the_method": "as §1"}, "[18]": {"system": "Staphylococcus aureus", "experiment": "Antibacterial activity against multidrug-resistant Staphylococcus aureus isolate 85 by broth microdilution assay", "format": "functional", "summary_of_the_method": "as §1"}, "[19]": {"system": "Staphylococcus aureus", "experiment": "Antibacterial activity against multidrug-resistant Staphylococcus aureus isolate 2973 by broth microdilution assay", "format": "functional", "summary_of_the_method": "as §1"}, "[20]": {"system": "Staphylococcus aureus", "experiment": "Antibacterial activity against multidrug-resistant Staphylococcus aureus isolate 2490 by broth microdilution assay", "format": "functional", "summary_of_the_method": "as §1"}, "[21]": {"system": "Staphylococcus aureus", "experiment": "Antibacterial activity against multidrug-resistant Staphylococcus aureus isolate 2728 by broth microdilution assay", "format": "functional", "summary_of_the_method": "as §1"}, "[22]": {"system": "Staphylococcus aureus", "experiment": "Antibacterial activity against multidrug-resistant Staphylococcus aureus isolate 2901 by broth microdilution assay", "format": "functional", "summary_of_the_method": "as §1"}, "[23]": {"system": "Staphylococcus aureus", "experiment": "Antibacterial activity against multidrug-resistant Staphylococcus aureus isolate 254 by broth microdilution assay", "format": "functional", "summary_of_the_method": "as §1"}, "[24]": {"system": "Staphylococcus aureus", "experiment": "Antibacterial activity against multidrug-resistant Staphylococcus aureus isolate 1449 by broth microdilution assay", "format": "functional", "summary_of_the_method": "as §1"}, "[25]": {"system": "Staphylococcus aureus", "experiment": "Antibacterial activity against multidrug-resistant Staphylococcus aureus isolate 1344 by broth microdilution assay", "format": "functional", "summary_of_the_method": "as §1"}, "[26]": {"system": "Staphylococcus aureus", "experiment": "Antibacterial activity against multidrug-resistant Staphylococcus aureus isolate 358 by broth microdilution assay", "format": "functional", "summary_of_the_method": "as §1"}, "[27]": {"system": "Staphylococcus aureus", "experiment": "Antibacterial activity against multidrug-resistant Staphylococcus aureus isolate 2895 by broth microdilution assay", "format": "functional", "summary_of_the_method": "as §1"}, "[28]": {"system": "Staphylococcus aureus", "experiment": "Antibacterial activity against multidrug-resistant Staphylococcus aureus isolate 3580 by broth microdilution assay", "format": "functional", "summary_of_the_method": "as §1"}, "[29]": {"experiment": "Selective index, ratio of IC50 for mouse L929 cells to MIC for Staphylococcus aureus ATCC 29213", "summary_of_the_method": "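Selectivity index calculated as L929 IC50 (μM) divided by S. aureus MIC (μM).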"}, "[30]": {"system": "L929", "experiment": "Cytotoxicity against mouse L929 cells by MTS assay", "format": "cell-based", "summary_of_the_method": "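MTS assay on L929 mouse fibroblasts; IC50 reported as the average of three independent measurements.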"}, "[31]": {"system": "Staphylococcus aureus", "experiment": "Antibacterial activity against Staphylococcus aureus ATCC 29213 by broth microdilution assay", "format": "functional", "summary_of_the_method": "(§2)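 Broth microdilution per CLSI guidelines; compounds dissolved in DMSO; single agents tested; growth inhibition read by eye; run in duplicate (table footnote states at least triplicates).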"}, "[32]": {"system": "Escherichia coli", "experiment": "Antibacterial activity against Escherichia coli ATCC 25922 by broth microdilution assay", "format": "functional", "summary_of_the_method": "as §2"}},
  "data": [
    {"molecule": "COc1cccc(OC)c1C(=O)N[C@@H]1C(=O)N2[C@@H]1SC(C)(C)[C@@H]2C(=O)O", "note": "[METHICILLIN]", "values": [
      {"measurement": "MIC", "setting": "[1]", "value": 128, "unit": "µg/mL"},
      {"measurement": "MIC", "setting": "[2]", "value": 64, "unit": "µg/mL"},
      {"measurement": "MIC", "setting": "[3]", "value": 32, "unit": "µg/mL"},
      {"measurement": "MIC", "setting": "[4]", "value": 256, "unit": "µg/mL"},
      {"measurement": "MIC", "setting": "[5]", "value": 128, "unit": "µg/mL"},
      {"measurement": "MIC", "setting": "[6]", "value": 64, "unit": "µg/mL"},
      {"measurement": "MIC", "setting": "[7]", "value": 64, "unit": "µg/mL"},
      {"measurement": "MIC", "setting": "[8]", "value": 64, "unit": "µg/mL"},
      {"measurement": "MIC", "setting": "[9]", "value": 16, "unit": "µg/mL"},
      {"measurement": "MIC", "setting": "[10]", "value": 32, "unit": "µg/mL"},
      {"measurement": "MIC", "setting": "[11]", "value": 1020, "unit": "µg/mL"},
      {"measurement": "MIC", "setting": "[12]", "value": 32, "unit": "µg/mL"},
      {"measurement": "MIC", "setting": "[13]", "value": 1020, "unit": "µg/mL"},
      {"measurement": "MIC", "setting": "[14]", "value": 16, "unit": "µg/mL"},
      {"measurement": "MIC", "setting": "[15]", "value": 16, "unit": "µg/mL"},
      {"measurement": "MIC", "setting": "[16]", "value": 128, "unit": "µg/mL"},
      {"measurement": "MIC", "setting": "[17]", "value": 16, "unit": "µg/mL"},
      {"measurement": "MIC", "setting": "[18]", "value": 8, "unit": "µg/mL"},
      {"measurement": "MIC", "setting": "[19]", "value": 16, "unit": "µg/mL"},
      {"measurement": "MIC", "setting": "[20]", "value": 1020, "unit": "µg/mL"},
      {"measurement": "MIC", "setting": "[21]", "value": 32, "unit": "µg/mL"},
      {"measurement": "MIC", "setting": "[22]", "value": 256, "unit": "µg/mL"},
      {"measurement": "MIC", "setting": "[23]", "value": 1020, "unit": "µg/mL"},
      {"measurement": "MIC", "setting": "[24]", "value": 8, "unit": "µg/mL"},
      {"measurement": "MIC", "setting": "[25]", "value": 256, "unit": "µg/mL"},
      {"measurement": "MIC", "setting": "[26]", "value": 16, "unit": "µg/mL"},
      {"measurement": "MIC", "setting": "[27]", "value": 64, "unit": "µg/mL"},
      {"measurement": "MIC", "setting": "[28]", "value": 16, "unit": "µg/mL"}
    ]},
    {"molecule": "CCCCCCCCN(C)c1ccc(F)c(C(N)=O)c1F", "values": [
      {"measurement": "Selectivity Index", "setting": "[29]", "value": 7},
      {"measurement": "IC50", "setting": "[30]", "value": 92, "unit": "µM"},
      {"measurement": "MIC", "setting": "[31]", "value": 13, "unit": "µM"},
      {"measurement": "MIC", "setting": "[32]", "value": "> 64", "unit": "µg/mL"}
    ]},
    {"molecule": "CCCCCCCCCN(C)c1ccc(F)c(C(=N)N)c1F", "values": [
      {"measurement": "Selectivity Index", "setting": "[29]", "value": ">2"},
      {"measurement": "IC50", "setting": "[30]", "value": "> 100", "unit": "µM"},
      {"measurement": "MIC", "setting": "[31]", "value": 50, "unit": "µM"},
      {"measurement": "MIC", "setting": "[32]", "value": "> 64", "unit": "µg/mL"}
    ]},
    {"molecule": "CCCCOc1cccc(CNc2ccc(F)c(C(N)=O)c2F)c1", "values": [
      {"measurement": "Selectivity Index", "setting": "[29]", "value": 2},
      {"measurement": "IC50", "setting": "[30]", "value": 99, "unit": "µM"},
      {"measurement": "MIC", "setting": "[31]", "value": 50, "unit": "µM"},
      {"measurement": "MIC", "setting": "[32]", "value": "> 64", "unit": "µg/mL"}
    ]}
  ]
}
